The record followed here is publication PMC3064798 (Nucleic Acids Research, 2011).

SMILES strings stand for the structures. Entries after “also recorded” stand apart in the source; their conditions may differ.

Assay in all cases: PEP
Common to all, as to type: biochemical

In one assay the target is T1, Therminator polymerase (Thermococcus sp., UniProt Q56366, A485L/D141A/E143A).
T1 sequence (Q56366 1-775 D141A/E143A/A485L): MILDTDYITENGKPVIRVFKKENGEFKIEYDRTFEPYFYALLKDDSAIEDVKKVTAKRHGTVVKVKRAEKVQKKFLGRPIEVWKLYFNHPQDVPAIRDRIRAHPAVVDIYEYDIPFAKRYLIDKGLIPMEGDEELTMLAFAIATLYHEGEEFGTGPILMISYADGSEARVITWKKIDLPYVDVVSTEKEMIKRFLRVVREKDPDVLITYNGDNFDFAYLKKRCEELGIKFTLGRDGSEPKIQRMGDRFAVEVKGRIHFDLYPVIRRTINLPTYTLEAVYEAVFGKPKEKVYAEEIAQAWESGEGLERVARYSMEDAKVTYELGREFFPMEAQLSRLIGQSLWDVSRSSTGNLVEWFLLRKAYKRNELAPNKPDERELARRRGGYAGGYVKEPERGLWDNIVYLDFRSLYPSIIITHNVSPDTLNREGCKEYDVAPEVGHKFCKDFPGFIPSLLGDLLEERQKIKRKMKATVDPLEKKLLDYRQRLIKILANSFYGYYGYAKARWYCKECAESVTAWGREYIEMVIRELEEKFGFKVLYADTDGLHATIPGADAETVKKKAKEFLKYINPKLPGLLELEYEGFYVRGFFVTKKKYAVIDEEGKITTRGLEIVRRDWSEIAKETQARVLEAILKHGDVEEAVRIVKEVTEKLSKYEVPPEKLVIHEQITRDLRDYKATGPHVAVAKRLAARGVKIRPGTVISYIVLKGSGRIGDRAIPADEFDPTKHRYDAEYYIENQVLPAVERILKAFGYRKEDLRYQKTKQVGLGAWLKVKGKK
The following applies: for Incorporation bias (analog IC50/HOMedUTP IC50): Therminator. The procedure, abridged:
(§1)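 Polymerase end-point assay for single-base incorporation. 5 nM BODIPY-FL-labelled primer-1 was hybridised to 40 nM oligoTemplate-4, with the interrogation base complementary to dU. Absence of a +1 band on the 377 gel image at 100 μM counts as not active. IC50 was averaged from triplicates ± 1 SD. Incorporation bias is the analog IC50 divided by the natural-nucleotide (HOMedUTP) IC50.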

The target in another assay is T2, Bst polymerase (Geobacillus stearothermophilus, UniProt P52026).
T2 sequence (P52026 1-876): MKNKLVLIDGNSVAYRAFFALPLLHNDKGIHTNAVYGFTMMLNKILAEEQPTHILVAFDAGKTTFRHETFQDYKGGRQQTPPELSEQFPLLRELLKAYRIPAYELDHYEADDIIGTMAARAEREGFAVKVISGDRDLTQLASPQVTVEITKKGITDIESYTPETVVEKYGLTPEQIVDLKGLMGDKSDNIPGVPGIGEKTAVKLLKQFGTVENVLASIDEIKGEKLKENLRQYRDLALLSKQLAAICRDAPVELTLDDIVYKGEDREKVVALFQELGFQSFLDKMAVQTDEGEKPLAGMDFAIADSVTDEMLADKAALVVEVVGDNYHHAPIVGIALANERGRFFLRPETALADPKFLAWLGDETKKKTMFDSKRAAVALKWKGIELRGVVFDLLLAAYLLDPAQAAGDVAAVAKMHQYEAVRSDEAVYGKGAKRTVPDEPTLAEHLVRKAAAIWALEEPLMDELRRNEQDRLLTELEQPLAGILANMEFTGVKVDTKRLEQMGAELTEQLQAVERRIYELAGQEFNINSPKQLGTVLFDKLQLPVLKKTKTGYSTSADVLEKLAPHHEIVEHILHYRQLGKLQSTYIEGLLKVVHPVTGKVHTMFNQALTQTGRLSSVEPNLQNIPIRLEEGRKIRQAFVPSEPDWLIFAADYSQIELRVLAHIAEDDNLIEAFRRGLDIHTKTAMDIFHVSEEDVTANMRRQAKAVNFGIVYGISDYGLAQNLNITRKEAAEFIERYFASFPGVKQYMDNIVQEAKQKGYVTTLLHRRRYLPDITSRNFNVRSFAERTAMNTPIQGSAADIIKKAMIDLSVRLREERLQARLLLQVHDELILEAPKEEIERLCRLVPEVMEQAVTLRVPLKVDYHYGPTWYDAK
Summed up:
as §1

Assay [1] concerns the target T3, DeepVent(exo^−) polymerase (Pyrococcus sp., UniProt Q51334, D141A/DEL493-1029/E143A).
T3 sequence (Q51334 with tags, fused parts or gaps D141A/E143A/DEL493-1029): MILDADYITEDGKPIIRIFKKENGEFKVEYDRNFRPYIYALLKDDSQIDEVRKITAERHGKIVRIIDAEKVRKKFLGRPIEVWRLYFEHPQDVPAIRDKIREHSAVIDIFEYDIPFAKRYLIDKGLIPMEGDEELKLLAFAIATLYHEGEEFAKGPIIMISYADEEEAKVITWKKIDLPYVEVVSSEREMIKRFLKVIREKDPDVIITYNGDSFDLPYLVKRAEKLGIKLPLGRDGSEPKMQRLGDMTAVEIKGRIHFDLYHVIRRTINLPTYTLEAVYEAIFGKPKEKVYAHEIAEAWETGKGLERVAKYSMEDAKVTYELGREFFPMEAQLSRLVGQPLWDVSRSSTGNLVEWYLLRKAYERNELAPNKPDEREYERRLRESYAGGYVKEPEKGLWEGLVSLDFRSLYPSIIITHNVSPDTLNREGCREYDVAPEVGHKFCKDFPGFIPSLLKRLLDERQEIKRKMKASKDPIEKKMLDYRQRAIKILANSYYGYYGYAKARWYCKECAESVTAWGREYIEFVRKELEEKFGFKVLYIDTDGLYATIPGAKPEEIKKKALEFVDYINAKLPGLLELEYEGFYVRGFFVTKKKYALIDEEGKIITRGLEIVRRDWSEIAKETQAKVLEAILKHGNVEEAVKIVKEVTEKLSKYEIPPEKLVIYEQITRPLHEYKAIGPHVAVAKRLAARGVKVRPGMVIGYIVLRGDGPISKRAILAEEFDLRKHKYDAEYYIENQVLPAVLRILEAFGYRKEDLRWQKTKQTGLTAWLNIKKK
The note with it: for Incorporation bias (analog IC50/HOMedUTP IC50): DeepVent(exo^−). The procedure, abridged:
as §1

Consider `CC(OCc1cn([C@H]2C[C@H](O)[C@@H](COP(=O)(O)OP(=O)(O)OP(=O)(O)O)O2)c(=O)[nH]c1=O)c1ccccc1[N+](=O)[O-]` (mixture of isomers) [dU.II, 5-[1-(2-Nitrophenyl)ethyloxy]methyl-2'-deoxyuridine-5’-triphosphate], for which the entries for the “Incorporation bias (analog IC50/HOMedUTP IC50)” value (at Therminator polymerase; at Bst polymerase (Bst); in assay [1]) were 1.0, 1600 and 6.3, respectively. The IC50 turned out to be 3500 ± 200 nM on Bst polymerase and 17 ± 1 nM in assay [1].
With `CC(C)C(OCc1cn([C@H]2C[C@H](O)[C@@H](COP(=O)(O)OP(=O)(O)OP(=O)(O)O)O2)c(=O)[nH]c1=O)c1ccccc1[N+](=O)[O-]` (mixture of isomers) [dU.III, 5-[1-(2-Nitrophenyl)-2-methyl-propyloxy]methyl-2'-deoxyuridine-5’-triphosphate], the “Incorporation bias (analog IC50/HOMedUTP IC50)” value was 1.4 on Therminator polymerase and 80 in assay [1]. Besides, at Bst polymerase (Bst, Not Active = no visible +1 band in 377 gel image at 100 μM), the “IC50 values (activity in words)” value was “none of the Family A polymerases showed any activity; also recorded: Not Active^a”. In assay [1], this compound registered an IC50 of 220 ± 20 nM.
As for `O=c1[nH]c(=O)n([C@H]2C[C@H](O)[C@@H](COP(=O)(O)OP(=O)(O)OP(=O)(O)O)O2)cc1COCc1ccccc1[N+](=O)[O-]` [dU.I, 5-(2-Nitrobenzyloxy)methyl-2'-deoxyuridine-5’-triphosphate], the IC50 on Therminator polymerase turned out to be 1.8 ± 0.1 nM; against Bst polymerase, 98 ± 13 nM; in assay [1] it was 4.9 ± 1 nM. In addition, the “Incorporation bias (analog IC50/HOMedUTP IC50)” value on Therminator polymerase stood at 1.1; at Bst polymerase (Bst) it was 45; in assay [1] it was 1.8.
